We go through 18 molecules from PubChem BioAssay.

Active and inactive are the calls of the source.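 The calls were made as follows: active = current rise at least 3 SD above the untreated control mean in each of two repeat wells; inactive = the rest.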

Sequence of Potassium voltage-gated channel subfamily KQT member 1 (Homo sapiens) (P51787 whole entry, looked up): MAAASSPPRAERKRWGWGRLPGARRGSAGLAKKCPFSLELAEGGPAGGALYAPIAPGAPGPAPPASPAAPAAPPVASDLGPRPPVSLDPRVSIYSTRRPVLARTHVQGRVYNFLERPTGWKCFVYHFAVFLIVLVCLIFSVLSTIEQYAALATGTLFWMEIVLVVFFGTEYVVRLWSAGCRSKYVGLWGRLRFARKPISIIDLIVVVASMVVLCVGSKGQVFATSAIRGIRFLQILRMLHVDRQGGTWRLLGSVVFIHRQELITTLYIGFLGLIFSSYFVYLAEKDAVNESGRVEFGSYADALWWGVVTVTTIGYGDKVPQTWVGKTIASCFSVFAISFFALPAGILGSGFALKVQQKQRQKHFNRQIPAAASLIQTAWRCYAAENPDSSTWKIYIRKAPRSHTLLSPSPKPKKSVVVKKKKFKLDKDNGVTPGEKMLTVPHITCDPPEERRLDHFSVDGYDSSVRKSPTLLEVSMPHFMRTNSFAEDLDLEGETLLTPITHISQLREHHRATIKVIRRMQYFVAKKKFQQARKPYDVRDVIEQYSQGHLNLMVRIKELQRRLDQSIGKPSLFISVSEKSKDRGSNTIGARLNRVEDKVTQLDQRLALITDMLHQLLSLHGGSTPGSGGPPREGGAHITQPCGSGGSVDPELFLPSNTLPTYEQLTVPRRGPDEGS

The target in this assay is Potassium voltage-gated channel subfamily KQT member 1 (Homo sapiens) (UniProt P51787). The assay can be described thus: KCNQ1 channel current potentiators, confirmation, orthogonal assay for KCNQ1 potentiator project, IonWorks patch clamp, KCNQ1-CHO cells (AID 493184). Conditions: automated patch clamp current, at 10 µM. The method, boiled down:
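Test system: KCNQ1-expressing CHO cells. Medium: pH 7.4 external bath. Probe or stimulus: voltage step from -90 mV holding to +40 mV, 2,000 ms. Compound: 10 µM final, single point. Detection: automated perforated-patch electrophysiology. Read-out: percent current increase versus pre-compound level. Repeats: two replicates.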
In the case of `CCCCNC(=O)CNC(=O)c1nn(-c2ccc(OC)cc2OC)c(=O)c2ccccc12`, the outcome was inactive.

In the case of `O=C(NC(=S)Nc1nc2c(ccc3ccccc32)s1)c1cccs1`, the outcome was inactive.

Consider `NC(=O)c1ccc(N2CCNC(=O)C2)c([N+](=O)[O-])c1`, for which the outcome was inactive.

`Cc1cccc(N(CC(=O)NC2CCCC2)C(=O)c2csnn2)c1C`: the outcome was inactive.

`CNCCC=C1c2ccccc2CCc2ccccc21`: the result was inactive.

Consider `O=C(OCc1ccccc1)C1=NNC2C(=O)N(c3ccccc3)C(=O)C12` (stereo not drawn), for which the outcome was inactive.

For the molecule `COc1ccc(C2c3ccc4ccccc4c3Oc3ncn(CCCO)c(=N)c32)cc1OC` (stereo not drawn), the outcome was inactive.

Take `CCS(=O)(=O)N1Cc2ccccc2CC1C(=O)Nc1cccc(S(=O)(=O)N(C)C)c1` (stereo not drawn): the result was inactive.

Regarding `S=c1[nH]c2ccccc2c2ccccc12`, the outcome was inactive.

For the molecule `O=C(NC(=S)NC1CCCc2ccccc21)c1ccc(F)cc1` (stereo not drawn), the result was inactive.

With `O=C(c1ccc(COc2c(F)c(F)cc(F)c2F)o1)N1CCN(c2ccc(Cl)cc2)CC1`, the result was inactive.

Regarding `O=C(c1nnsc1S(=O)c1ccc(Cl)cc1)N1CCOCC1` (stereo not drawn), the outcome was inactive.

Turning to `CC1(c2ccc(OC(F)F)cc2)NC(=O)N(CC(=O)Nc2ccccc2)C1=O` (stereo not drawn), the result was inactive.

In the case of `Cc1ccc(C)c(NC(=S)NNC(=O)c2csc(C(C)C)c2)c1`, the outcome was inactive.

Consider `Cc1ccc(-c2nn(-c3ccccc3)cc2/C=N/n2c(-c3cccs3)n[nH]c2=S)cc1`, for which the result was inactive.

For the molecule `CCOC(=O)CS(=O)(=O)c1nc(-c2ccc(F)cc2)cc(C(F)(F)F)n1`, the result was inactive.

For the molecule `COC(=O)c1ccc(CSc2nnc(SCc3ccc(C(=O)OC)o3)s2)o1`, the outcome was inactive.

Turning to `COc1ccc(OC)c(Nc2cc3ccccc3c(=O)[nH]2)c1`, the outcome was inactive.
